{"data": "Measurements from different studies"}
{"Compound": "Nc1cc(Br)c(Br)cc1N", "tested on": "ME-180", "test": "cell growth or viability", "setting": "72 h", "endpoint": "IC50", "result": "75 µM"}
{"Compound": "CC1CCN(CCCN2/C(=C/c3cc[n+](C)c4ccccc34)Sc3ccccc32)CC1.[I-]", "tested on": "Enterobacter cloacae", "test": "microbial growth, broth dilution", "system": "ATCCBAA1143", "endpoint": "MIC", "result": "> 64 µg/mL"}
{"Compound": "CCCCCOc1ccc(-c2cc(-c3ccc(C(=O)N[C@H]4C[C@@H](O)[C@@H](O)NC(=O)[C@@H]5[C@@H](O)[C@@H](C)CN5C(=O)[C@H]([C@H](O)CC(N)=O)NC(=O)[C@H]([C@H](O)[C@@H](O)c5ccc(O)c(OS(=O)(=O)O)c5)NC(=O)[C@@H]5C[C@@H](O)CN5C(=O)[C@H]([C@@H](C)O)NC4=O)cc3)no2)cc1", "tested on": "Candida dubliniensis", "test": "biofilm formation", "setting": "16 µg/mL", "endpoint": "inhibition", "result": "42%"}
{"Compound": "COc1cccc(Oc2ccccc2NC(=O)CNC(=O)c2cccc3ccccc23)c1", "tested on": "HL-60", "test": "cell growth or viability", "setting": "48 h", "endpoint": "GI50", "result": "0.0813 µM"}
{"Compound": "CO[C@H]1/C=C/O[C@@]2(C)Oc3c(C)c(O)c4c(O)c(c(/C=N/N5CCN(C)CC5)c(O)c4c3C2=O)NC(=O)/C(C)=C\\C=C\\[C@H](C)[C@H](O)[C@@H](C)[C@@H](O)[C@@H](C)[C@H](OC(C)=O)[C@@H]1C", "tested on": "Vero", "test": "cell growth or viability", "setting": "18 h", "endpoint": "IC50", "result": "120 µg/mL"}
{"Compound": "CN1C[C@H](C(=O)N[C@]2(C)O[C@@]3(O)[C@@H]4CCCN4C(=O)[C@H](Cc4ccccc4)N3C2=O)C=C2c3cccc4[nH]cc(c34)C[C@H]21", "tested on": "NCI-H1299", "test": "cell growth or viability, MTT", "setting": "72 h", "endpoint": "EC50", "result": "~25 µM"}
{"Compound": "Nc1cc(Cl)c(Cl)cc1N", "tested on": "ME-180", "test": "cell growth or viability", "setting": "72 h", "endpoint": "IC50", "result": "100 µM"}
{"Compound": "CN[C@H](CC(C)C)C(=O)N[C@H]1C(=O)N[C@@H](CC(N)=O)C(=O)N[C@H]2C(=O)N[C@H]3C(=O)N[C@H](C(=O)N[C@H](C(=O)O)c4cc(O)cc(O)c4-c4cc3ccc4O)[C@H](O)c3ccc(c(Cl)c3)Oc3cc2cc(c3O[C@@H]2O[C@H](CO)[C@@H](O)[C@H](O)[C@H]2O[C@H]2C[C@](C)(N)[C@H](O)[C@H](C)O2)Oc2ccc(cc2Cl)[C@H]1O", "tested on": "Enterobacter cloacae", "test": "microbial growth, broth dilution", "system": "ATCCBAA1143", "endpoint": "MIC", "result": "> 64 µg/mL"}
